Assay results taken from ChEMBL document CHEMBL4196128 (ACS Med Chem Lett, 2018).

Key:
Cytochrome P450 1A2 = molecular target: T1, Cytochrome P450 1A2 (Homo sapiens, UniProt P05177); assay: Inhibition of CYP1A2 (unknown origin) preincubated followed by substrate addition; assay type: ADME
T1 sequence (P05177 whole entry): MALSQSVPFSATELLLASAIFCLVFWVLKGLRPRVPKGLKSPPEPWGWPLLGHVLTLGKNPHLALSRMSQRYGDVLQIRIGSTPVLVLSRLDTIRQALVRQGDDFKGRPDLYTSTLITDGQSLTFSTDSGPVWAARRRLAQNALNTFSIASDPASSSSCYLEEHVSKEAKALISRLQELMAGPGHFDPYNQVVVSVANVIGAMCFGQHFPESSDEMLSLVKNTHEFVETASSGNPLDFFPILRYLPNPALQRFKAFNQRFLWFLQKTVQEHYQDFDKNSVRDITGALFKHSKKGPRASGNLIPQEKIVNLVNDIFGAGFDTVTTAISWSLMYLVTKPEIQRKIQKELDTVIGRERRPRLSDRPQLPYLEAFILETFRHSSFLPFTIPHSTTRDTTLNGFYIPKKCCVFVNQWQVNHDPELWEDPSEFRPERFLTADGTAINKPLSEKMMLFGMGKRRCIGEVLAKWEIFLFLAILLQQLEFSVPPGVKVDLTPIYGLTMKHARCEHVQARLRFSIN

[1] = Half life in monkey at 1 mg/kg, iv; conditions: cynomolgus monkey, in vivo
[2] = Mean residence time in CD1 mouse at 10 mg/kg, iv; assay type: ADME, organism-based; conditions: in vivo
Summary of the method: (§1)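 Intravenous dosing in male CD1 mice (10 mg/kg, n = 30), Sprague–Dawley rats (3 mg/kg, n = 3), beagle dogs (3 mg/kg, n = 3) and cynomolgus monkeys (1 mg/kg, n = 3). Vehicle was aqueous 20% hydroxypropyl-β-cyclodextrin. Mean residence time and steady-state volume of distribution were taken from plasma concentration–time profiles as mean parameters.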

[3] = Half life in Sprague-Dawley rat at 3 mg/kg, iv; assay type: ADME, organism-based; conditions: in vivo
Summary of the method: (§2)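 The compound was given intravenously as an aqueous solution in 20% hydroxypropyl-β-cyclodextrin. Animals were male CD1 mice (10 mg/kg, n = 30), Sprague–Dawley rats (3 mg/kg, n = 3), beagle dogs (3 mg/kg, n = 3) and cynomolgus monkeys (1 mg/kg, n = 3). Plasma concentration–time data gave mean AUC(0–∞), half-life, mean residence time, clearance and Vd,ss.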

[4] = Tmax in Sprague-Dawley rat at 10 mg/kg, po; assay type: ADME, organism-based; conditions: in vivo
Summary of the method: (§3)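 Oral dosing in male CD1 mice (30 mg/kg, n = 27), Sprague–Dawley rats (10 mg/kg, n = 3), beagle dogs (30 mg/kg, n = 3) and cynomolgus monkeys (10 mg/kg, n = 3). Mean Tmax was read from plasma concentration–time data. Bioavailability was derived from oral AUC(0–∞) compared with intravenous AUC.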

[5] = Clearance in monkey at 1 mg/kg, iv; conditions: cynomolgus monkey, in vivo
Cavia porcellus = assay: Cardiotoxicity in telemetered guinea pig assessed as changes in QRS interval at 30 to 100 mg/kg; assay type: toxicity, organism-based; conditions: in vivo
Summary of the method: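 Telemetered guinea pigs were exposed at 30 and 100 mg/kg. Electrocardiographic PR, QRS and QT/QTc intervals were monitored for changes related to the test article, and exposure was referenced to total Cmax.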

[6] = Tmax in Beagle dog at 30 mg/kg, po; assay type: ADME, organism-based, Canis lupus familiaris; conditions: in vivo; summary of the method: as §3
[7] = Mean residence time in Sprague-Dawley rat at 3 mg/kg, iv; assay type: ADME, organism-based; conditions: in vivo; summary of the method: as §1
Cytochrome P450 2C8 = molecular target: T2, Cytochrome P450 2C8 (Homo sapiens, UniProt P10632); assay: Inhibition of CYP2C8 (unknown origin) co-incubated with substrate; assay type: ADME
T2 sequence (P10632 whole entry): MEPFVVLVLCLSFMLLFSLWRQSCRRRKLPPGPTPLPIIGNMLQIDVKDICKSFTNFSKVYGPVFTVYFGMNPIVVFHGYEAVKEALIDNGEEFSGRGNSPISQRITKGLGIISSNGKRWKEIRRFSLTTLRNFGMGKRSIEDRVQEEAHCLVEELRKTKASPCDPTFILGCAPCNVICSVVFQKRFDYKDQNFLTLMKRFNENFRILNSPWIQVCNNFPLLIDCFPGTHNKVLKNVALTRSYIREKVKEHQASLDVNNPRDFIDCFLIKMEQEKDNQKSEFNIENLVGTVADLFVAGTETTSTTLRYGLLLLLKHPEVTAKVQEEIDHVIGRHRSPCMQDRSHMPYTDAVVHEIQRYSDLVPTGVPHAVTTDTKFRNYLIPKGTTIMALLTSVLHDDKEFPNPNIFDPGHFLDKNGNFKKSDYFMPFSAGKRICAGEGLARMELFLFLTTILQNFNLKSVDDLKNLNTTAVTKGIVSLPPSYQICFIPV

A2058 = assay: Antiproliferative activity against human A2058 cells harboring BRAF V600E/D mutant measured after 4 days; assay type: functional, cell-based; conditions: A2058, 96 h
[8] = Volume of distribution at steady state in monkey at 1 mg/kg, iv; conditions: cynomolgus monkey, in vivo, read-out: Vdss
COLO 205 [9] = assay: Antitumor activity against human COLO205 cells xenografted in nude mouse assessed as tumor growth inhibition at 40 mg/kg, po bid measured after 28 days relative to control; assay type: functional; conditions: COLO 205, po, 672 h, read-out: TGI
Summary of the method: (§4)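 Female nude mice carrying Colo-205 human colon tumor xenografts were randomized to oral dosing twice daily at 20, 40 or 60 mg/kg, or to vehicle. After 28 days of treatment, tumor growth inhibition or tumor regression was assessed relative to vehicle control, with P-value testing.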

Cytochrome P450 2C9 = Cytochrome P450 2C9 (Homo sapiens, UniProt P11712); assay: Inhibition of CYP2C9 (unknown origin) preincubated followed by substrate addition; assay type: ADME
Chain of Cytochrome P450 2C9 (P11712 whole entry): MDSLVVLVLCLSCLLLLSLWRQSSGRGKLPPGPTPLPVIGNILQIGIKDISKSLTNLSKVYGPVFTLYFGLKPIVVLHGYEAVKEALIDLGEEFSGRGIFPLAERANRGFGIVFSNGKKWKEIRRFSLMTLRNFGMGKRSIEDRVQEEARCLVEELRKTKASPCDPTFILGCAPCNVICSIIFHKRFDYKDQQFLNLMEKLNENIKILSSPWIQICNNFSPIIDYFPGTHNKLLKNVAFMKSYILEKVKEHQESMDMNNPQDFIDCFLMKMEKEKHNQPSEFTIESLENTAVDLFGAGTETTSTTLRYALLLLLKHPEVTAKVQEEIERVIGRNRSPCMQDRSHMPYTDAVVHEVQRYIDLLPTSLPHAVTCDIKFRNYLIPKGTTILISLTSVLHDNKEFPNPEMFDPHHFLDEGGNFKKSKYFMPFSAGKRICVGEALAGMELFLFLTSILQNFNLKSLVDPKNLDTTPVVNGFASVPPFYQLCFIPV

[10] = Protein binding in Sprague-Dawley rat plasma at 10 uM; assay type: ADME, cell-free; conditions: read-out: PPB
[11] = Clearance in Beagle dog at 3 mg/kg, iv; assay type: ADME, organism-based, Canis lupus familiaris; conditions: in vivo; summary of the method: as §2
[12] = Protein binding in mouse plasma at 10 uM; assay type: ADME, cell-free; conditions: read-out: PPB
[13] = Oral bioavailability in Beagle dog at 30 mg/kg; assay type: ADME, organism-based, Canis lupus familiaris; conditions: in vivo; summary of the method: as §3
[14] = Apparent permeability across apical to basolateral side in human Caco2 cells; assay type: ADME, cell-based; conditions: Caco-2, read-out: permeability
[15] = Clearance in Sprague-Dawley rat at 3 mg/kg, iv; assay type: ADME, organism-based; conditions: in vivo; summary of the method: as §2
HT-29 = assay: Antiproliferative activity against human HT-29 cells harboring BRAF V600E/D mutant measured after 4 days; assay type: functional, cell-based; conditions: HT-29, 96 h
[16] = molecular target: Mitogen-activated protein kinase 3 (Homo sapiens, UniProt P27361); assay: Inhibition of ERK1 (unknown origin) using peptide substrate measured after 45 mins by IMAP assay
Chain of Mitogen-activated protein kinase 3 (P27361 whole entry): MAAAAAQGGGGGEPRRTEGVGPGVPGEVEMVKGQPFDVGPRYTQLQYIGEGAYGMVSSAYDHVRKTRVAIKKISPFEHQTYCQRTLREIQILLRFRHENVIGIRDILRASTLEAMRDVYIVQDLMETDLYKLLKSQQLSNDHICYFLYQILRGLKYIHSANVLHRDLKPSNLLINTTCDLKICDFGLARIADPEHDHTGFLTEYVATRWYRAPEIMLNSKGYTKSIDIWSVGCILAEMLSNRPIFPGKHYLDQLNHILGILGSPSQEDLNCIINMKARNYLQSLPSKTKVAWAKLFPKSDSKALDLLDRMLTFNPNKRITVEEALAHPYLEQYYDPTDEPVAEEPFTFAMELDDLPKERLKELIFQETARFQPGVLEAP

[17] = Mean residence time in Beagle dog at 3 mg/kg, iv; assay type: ADME, organism-based, Canis lupus familiaris; conditions: in vivo; summary of the method: as §1
hERG (KCNH2) [18] = molecular target: T3, hERG (KCNH2) (Homo sapiens, UniProt Q12809); assay: Inhibition of human ERG at 1.5 mg/ml by binding assay relative to control; set-up: dose or concentration left out as unconfirmed
T3 sequence (Q12809 whole entry): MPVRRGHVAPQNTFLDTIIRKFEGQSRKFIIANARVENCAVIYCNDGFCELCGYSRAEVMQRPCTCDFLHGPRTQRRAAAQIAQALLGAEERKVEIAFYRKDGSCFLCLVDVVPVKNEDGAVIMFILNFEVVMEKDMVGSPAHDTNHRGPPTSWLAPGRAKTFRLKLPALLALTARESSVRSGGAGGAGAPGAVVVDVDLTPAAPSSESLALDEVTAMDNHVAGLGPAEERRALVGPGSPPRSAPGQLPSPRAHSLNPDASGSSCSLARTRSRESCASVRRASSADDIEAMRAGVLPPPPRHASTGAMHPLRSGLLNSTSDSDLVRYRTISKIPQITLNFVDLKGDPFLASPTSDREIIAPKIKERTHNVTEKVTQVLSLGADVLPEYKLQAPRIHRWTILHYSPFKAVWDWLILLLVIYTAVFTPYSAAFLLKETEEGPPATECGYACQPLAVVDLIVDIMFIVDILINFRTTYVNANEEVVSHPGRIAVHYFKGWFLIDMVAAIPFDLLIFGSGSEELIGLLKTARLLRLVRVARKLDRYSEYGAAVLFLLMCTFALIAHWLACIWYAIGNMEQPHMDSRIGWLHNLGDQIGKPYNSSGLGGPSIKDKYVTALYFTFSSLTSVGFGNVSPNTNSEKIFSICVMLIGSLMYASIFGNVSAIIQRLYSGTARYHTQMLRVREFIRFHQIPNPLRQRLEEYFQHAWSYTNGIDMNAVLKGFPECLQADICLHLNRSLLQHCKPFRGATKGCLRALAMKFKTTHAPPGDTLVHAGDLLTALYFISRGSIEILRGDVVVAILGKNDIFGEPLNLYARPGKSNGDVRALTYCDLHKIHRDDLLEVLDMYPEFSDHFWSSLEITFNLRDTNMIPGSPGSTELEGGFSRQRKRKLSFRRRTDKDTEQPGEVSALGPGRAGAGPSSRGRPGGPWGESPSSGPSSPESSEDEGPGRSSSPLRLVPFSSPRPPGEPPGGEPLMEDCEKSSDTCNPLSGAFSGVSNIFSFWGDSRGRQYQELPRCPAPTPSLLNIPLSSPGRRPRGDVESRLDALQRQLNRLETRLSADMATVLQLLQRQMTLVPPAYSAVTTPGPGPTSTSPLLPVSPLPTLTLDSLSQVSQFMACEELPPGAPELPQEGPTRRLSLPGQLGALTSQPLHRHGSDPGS

COLO 205 [19] = assay: Antitumor activity against human COLO205 cells xenografted in nude mouse assessed as tumor regression at 60 mg/kg, po bid measured after 28 days relative to control; assay type: functional; summary of the method: as §4
hERG (KCNH2) [20] = molecular target: T3, hERG (KCNH2); assay: Inhibition of human ERG at 1 uM by IonWork assay relative to control

For `CS[C@@]1(C(=O)Nc2ccc3[nH]nc(-c4ccc(OC(C)C)nc4)c3c2)CCN(CC(=O)N2CC=C(c3ccc(-c4ncn(C)n4)cc3)CC2)C1` [MK-8353], the “inhibition (INH)” value (Cytochrome P450 1A2) was “Not Active”, the half-life [1] was 78 min and the MRT [2] was 1.5 h. It also gave a half-life [3] of 96 min, a Tmax [4] of 1.7 h and a clearance [5] of 17.9 mL/min/kg. The Activity (Cavia porcellus) was “Non-Toxic”, the Tmax [6] was 4 h and the MRT [7] was 2.3 h. The IC50 (Cytochrome P450 2C8) was greater than 5 µM, the IC50 (A2058) was 371 nM and the Vd [8] was 2 L/kg. It also gave an inhibition in vivo at 40 mg/kg (COLO 205 [9]) of 88%, an IC50 (Cytochrome P450 2C9) greater than 5 µM and a fraction unbound at 10 µM [10] of less than 0.01. It also gave a clearance [11] of 3.9 mL/min/kg, a fraction unbound at 10 µM [12] of less than 0.01 and a bioavailability [13] of 23%. It also gave a Papp A→B [14] of 13.4 ×10⁻⁶ cm/s, a clearance [15] of 1 mL/min/kg and an IC50 (HT-29) of 51 nM. It also gave an IC50 [16] of 20 nM, an MRT [17] of 4 h and an inhibition (hERG (KCNH2) [18]) of -3.5%. It also gave an Activity (COLO 205 [19]) of 40% and an inhibition at 1 µM (hERG (KCNH2) [20]) of -1.7%.
